The source of these data is ChEMBL document CHEMBL1126683, “Synthesis and antitumor activity of isodoxorubicin analogues” (J Med Chem, 1993).

SMILES strings stand for the structures. Converted amounts (≈) assume the structure as drawn. Bounds are passed on as bounds.

The term T/C denotes the ratio of treated to control. Broadly, the IC50 is the concentration at which inhibition is half-maximal.

For assay [1], the species on record is Homo sapiens. Kind of assay: Activity against internally growing human tumor A-549 tested in subrenal capsule assay. The class given is functional. In outline:
(§1)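 Human tumors were grown intrarenally in a subrenal capsule assay. Tumor area of the treated group was scored against the control group as follows: >50%, between 10% and 50%, or <10% of control.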

The species entered for assay [2] is Homo sapiens. Kind of assay: Activity against internally growing human tumor HT-29 tested in subrenal capsule assay. It counts as functional. The method, boiled down:
as §1

Assay [3] concerns HT-29. Kind of assay: Growth inhibition of HT 29 cell line by MTT reduction for 7 days of incubation time. To be noted: Homo sapiens, HT-29, 168 h.
The species entered for assay [4] is Homo sapiens. Kind of assay: Activity against internally growing human tumor LXF tested in subrenal capsule assay. It counts as functional. The method, boiled down:
as §1

In assay [5] the test system is L1210. Kind of assay: Growth inhibition of L1210/ADM murine leukemia cells after 3 day exposure in MTT assay. The following applies: Mus musculus, L1210, 3 day. For orientation: Formazan colour is commonly taken as a measure of viable cells.
The test system of assay [6] is L1210. Put plainly: Growth inhibition of L1210 murine leukemia cells after 1 hr exposure in untreated control culture. It counts as functional, cell-based. To be noted: Mus musculus, L1210, 1 h. In outline: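 L1210 cells were exposed to graded concentrations for 1 h at 37 °C, washed twice in McCoy 5A, and plated at 5×10^2 cells/plate in an agar upper layer using a modified Hamburger–Salmon method. Plates were kept 5–7 days at 37 °C in 5% CO₂, 20% O₂, 95% humidity. Colonies >60 μm were counted as % of untreated control, and IC50 was read from dose–response curves.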

Assay [7] is filed under the species Homo sapiens. Kind of assay: Activity against internally growing human tumor LXF / ADM tested in subrenal capsule assay. The class given is functional. In outline:
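Tumors were resected at about 1/3 cm, cut into pieces of about 5 mm³, and retransplanted repeatedly until sensitivity was reduced. The subline was then tested in the subrenal capsule assay, with tumor area of the treated group scored as >50%, 10–50%, or <10% of control.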

Assay [8] has as its system A549. Put plainly: Growth inhibition of A 549 cell line by MTT reduction for 3 days of incubation time. It counts as functional, cell-based. The following applies: Homo sapiens, A549, 72 h. The method, boiled down:
(§2)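 Exponentially growing A549 or HT29 cells were seeded at 5×10^3/mL in RPMI and exposed to graded concentrations for 72 h (37 °C, 5% CO₂), in quadruplicate wells. MTT was added at 65 h, followed by a further 7–24 h incubation. Formazan was dissolved in DMSO and read at 492 nm. Results were expressed as extinction ratio to medium-only control, and IC50 was taken as 50% growth inhibition.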

Assay [9] in a line: Evaluated for the degree of cross resistance as the ratio of degree of resistance of doxorubicin to degree of resistance of the compound. The class given is functional. The method, boiled down: (§3)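 Colony (stem cell) assay comparing L1210 and L1210/ADM cells under continuous exposure, with the compound mixed into the agar upper layer before plating. Cells were plated at 5×10^2 per plate and incubated 5–7 days at 37 °C. Colonies >60 μm were counted relative to untreated control, and IC50 values were taken from dose–response curves to form the resistance ratios.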

Assay [10] deals with A549. Kind of assay: cells. To be noted: Homo sapiens, A549, 168 h.
Assay [11] concerns HT-29. Kind of assay: Growth inhibition of HT 29 cell line by MTT reduction for 3 days of incubation time. The class given is functional, cell-based. To be noted: Homo sapiens, HT-29, 72 h. In outline:
as §2

Assay [12] can be described thus: Evaluated for the degree of resistance as the ratio of IC50 L1210 / ADM to IC50 of L1210. The class given is functional. In outline: as §3
Assay [13] has as its system L1210. Put plainly: Growth inhibition of L1210 murine leukemia cells after 3 day exposure in MTT reduction assay. The following applies: Mus musculus, L1210, 3 days.
Assay [14] concerns L1210. Kind of assay: Percentage ratio of mean survival time of treated animals to untreated controls for L1210 mouse leukemia treated by 3.1 mg / kg dosed intravenously on 1,5,and 9 days. The following applies: route intravenous.

Turning to `COc1cccc2c1C(=O)c1c(O)c3c(c(O)c1C2=O)C[C@@](O)(C(=O)CO)C[C@@H]3O[C@H]1C[C@H](N)[C@H](O)[C@H](C)O1` [DOXORUBICIN], the T/C is given as above 10% in the assay listed under Homo sapiens [1], above 10% in the assay filed under Homo sapiens [2], below 10% in the assay filed under Homo sapiens [4] and above 10% in the assay listed under Homo sapiens [7]. In addition, the IC50 in the assay with HT-29 [3] was 0.02 µg/mL (≈ 0.0368 µM); in the assay with L1210 [5], 0.9 µg/mL (≈ 1.66 µM); in the assay on L1210 [6], 0.04 µg/mL (≈ 0.0736 µM); in the assay on A549 [8], 0.05 µg/mL (≈ 0.092 µM); with A549 [10] it was 0.02 µg/mL (≈ 0.0368 µM); with HT-29 [11], 0.06 µg/mL (≈ 0.11 µM). For the same molecule, the Degree of cross resistance in assay [9] came to 100. Also, the Degree of resistance in assay [12] came out at 45.

`CC1O[C@@H](O[C@H]2C[C@](O)(CO)Cc3c(O)c4c(c(O)c32)C(=O)c2ccccc2C4=O)C[C@@H](O)[C@@H]1N1CCOCC1` (stereo partly specified): the IC50 in the assay with L1210 [13] was 0.15 µg/mL (≈ 0.27 µM); in the assay with L1210 [6], 0.21 µg/mL (≈ 0.378 µM); in the assay with A549 [8], 0.054 µg/mL (≈ 0.0972 µM); with HT-29 [11], 0.13 µg/mL (≈ 0.234 µM).

For the molecule `CC1O[C@@H](O[C@H]2C[C@](O)(CO)Cc3c(O)c4c(c(O)c32)C(=O)c2ccccc2C4=O)C[C@@H](O)[C@@H]1NC(=O)C(F)(F)F` (stereo partly specified), the IC50 in the assay on L1210 [13] came out at 0.015 µg/mL (≈ 0.0258 µM); in the assay with L1210 [6], 0.0064 µg/mL (≈ 0.011 µM); in the assay with A549 [8] it was 0.011 µg/mL (≈ 0.0189 µM); in the assay with HT-29 [11] it was 0.026 µg/mL (≈ 0.0447 µM).

Consider `CC1O[C@@H](O[C@H]2C[C@](O)(CO)Cc3c(O)c4c(c(O)c32)C(=O)c2ccccc2C4=O)C[C@@H](O)[C@@H]1N.Cl` (stereo partly specified), for which the T/C in the assay listed under Homo sapiens [1] was above 50%; in the assay on L1210 [14], 133%; in the assay filed under Homo sapiens [2], above 50%; in the assay listed under Homo sapiens [4], above 10%; in the assay listed under Homo sapiens [7], above 50%. Besides, the IC50 turned out to be 0.009 µg/mL in the assay on L1210 [13]; 0.1 µg/mL in the assay on L1210 [5]; 0.022 µg/mL in the assay with L1210 [6]; 0.009 µg/mL with A549 [8]; 0.01 µg/mL in the assay with HT-29 [11]. The Degree of cross resistance in assay [9] was found to be 24. Further, the Degree of resistance in [12] was determined as 11.

As for `CC1O[C@@H](O[C@H]2C[C@](O)(CO)Cc3c(O)c4c(c(O)c32)C(=O)c2ccccc2C4=O)C[C@@H](O)[C@@H]1N=[N+]=[N-]` (stereo partly specified), the half-inhibitory concentration (IC50) in the assay with L1210 [13] was found to be 0.13 µg/mL (≈ 0.254 µM); with L1210 [6] it was 0.26 µg/mL (≈ 0.508 µM); in the assay on A549 [8], 0.24 µg/mL (≈ 0.469 µM); in the assay with HT-29 [11], 0.46 µg/mL (≈ 0.899 µM).
